Experimental data from different studies.
Lines come from different studies, so protocols differ.
SLC6A3: Sodium-dependent dopamine transporter (SLC6A3, Homo sapiens, UniProt Q01959)
CA12: Carbonic anhydrase 12 (CA12, Homo sapiens, UniProt O43570)
DRD3: D(3) dopamine receptor (DRD3, Homo sapiens, UniProt P35462)

| SMILES | target | assay | conditions | endpoint | value |
| --- | --- | --- | --- | --- | --- |
| CCOC(=O)[C@@]12C[C@@H]1[C@@H](n1ccc3c(NCCCCc4ccccc4)nc(C#Cc4ccccc4)nc31)[C@H](O)[C@@H]2O | SLC6A3 | ligand displacement, radioligand | – | Ki | 8 µM |
| O=C(Oc1ccccc1)c1ccc(=O)oc1 | CA12 | enzyme activity, inhibitor, stopped-flow | – | Ki | 65.7 µM |
| Cc1[nH]c(C)c(S(=O)(=O)Nc2ccc(C(F)(F)F)c(Cl)c2)c1C(=O)O | DRD3 | G protein activation, antagonist, BRET | – | IC50 | 19 µM |
| CCOC(=O)[C@@]12C[C@@H]1[C@@H](n1ccc3c(NCCCCCc4ccccc4)nc(C#Cc4ccccc4)nc31)[C@H](O)[C@@H]2O | SLC6A3 | ligand displacement, radioligand | – | Ki | 1.9 µM |
| O=C(OCc1cn(-c2ccc(Cl)cc2)nn1)c1ccc(=O)oc1 | CA12 | enzyme activity, inhibitor, stopped-flow | – | Ki | 61.3 µM |
| OC[C@@]12C[C@@H]1[C@@H](n1cnc3c(Nc4ccccc4)nc(I)nc31)[C@H](O)[C@@H]2O | SLC6A3 | ligand displacement, radioligand | – | EC50 | 3 µM |
| COc1ccc(OC(=O)c2ccc(=O)oc2)cc1 | CA12 | enzyme activity, inhibitor, stopped-flow | – | Ki | 1.65 µM |
| CCN(C)C(=O)c1c(C)[nH]c(C)c1S(=O)(=O)Nc1ccc(C(F)(F)F)c(Cl)c1 | DRD3 | G protein activation, antagonist, BRET | – | IC50 | 13 µM |
| OC[C@@]12C[C@@H]1[C@@H](n1cnc3c(N[C@@H](C4CCC4)C4CC4)nc(C#Cc4ccc(Cl)s4)nc31)[C@H](O)[C@@H]2O | SLC6A3 | ligand displacement, radioligand | – | Ki | 0.89 µM |
| Cc1[nH]c(C)c(S(=O)(=O)Nc2ccc(C(F)(F)F)c(Cl)c2)c1C(=O)NCC(F)(F)F | DRD3 | G protein activation, antagonist, BRET | – | IC50 | 4 µM |
| CNC(=O)[C@@]12C[C@@H]1[C@@H](n1cnc3c(NCc4cccc(Cl)c4)nc(C#Cc4ccc(Cl)s4)nc31)[C@H](O)[C@@H]2O | SLC6A3 | ligand displacement, radioligand | – | Ki | 1.6 µM |
| Cc1[nH]c(C)c(S(=O)(=O)Nc2ccc(C3CC3)c(Cl)c2)c1C(=O)N1CCC(F)(F)C1 | DRD3 | β-arrestin recruitment, antagonist | – | IC50 | 13 µM |
| OC[C@@]12C[C@@H]1[C@@H](n1cnc3c(NCCCCCCc4ccccc4)nc(I)nc31)[C@H](O)[C@@H]2O | SLC6A3 | ligand displacement, radioligand | – | Ki | 0.89 µM |
| COc1cc(C(F)(F)F)c(Cl)cc1NS(=O)(=O)c1c(C)[nH]c(C)c1C(=O)N1CCC(F)(F)C1 | DRD3 | β-arrestin recruitment, antagonist | – | IC50 | 7.2 µM |
| OCc1ccccc1O[C@@H]1O[C@H](CO)[C@@H](O)[C@H](O)[C@H]1O | Taste receptor type 2 member 16 (TAS2R16, Homo sapiens, UniProt Q9NYV7) | inositol phosphate, agonist, TR-FRET | – | EC50 | 13000 µM |
| C#CCNC(=O)c1ccc(=O)oc1 | CA12 | enzyme activity, inhibitor, stopped-flow | – | Ki | 68.1 µM |
| CNc1nc(I)nc2c1ncn2[C@H]1[C@H](O)[C@H](O)[C@]2(CC#N)C[C@H]12 | SLC6A3 | ligand displacement, radioligand | – | EC50 | > 10 µM |
| Cc1[nH]c(C)c(S(=O)(=O)Nc2ccc(C(F)(F)F)c(Cl)c2)c1C(=O)N(C)CC(F)(F)F | DRD3 | G protein activation, antagonist, BRET | – | IC50 | 4.6 µM |
| Cc1c(Cl)c(=O)oc2cc(OCCCCSC#N)ccc12 | CA12 | enzyme activity, inhibitor, stopped-flow | – | Ki | 0.0591 µM |
| C#CCOC(=O)c1ccc(=O)oc1 | CA12 | enzyme activity, inhibitor, stopped-flow | – | Ki | 76.3 µM |
| CNC(=O)[C@@]12C[C@@H]1[C@@H](n1cnc3c(Nc4ccccc4)nc(C#Cc4ccc(Cl)s4)nc31)[C@H](O)[C@@H]2O | SLC6A3 | ligand displacement, radioligand | – | Ki | 1.6 µM |
| COc1ccc(-n2cc(CNC(=O)c3ccc(=O)oc3)nn2)cc1 | CA12 | enzyme activity, inhibitor, stopped-flow | – | Ki | 58.7 µM |
| Cc1[nH]c(C)c(S(=O)(=O)Nc2ccc(C(=O)C(F)(F)F)c(Cl)c2)c1C(=O)N1CCC(F)(F)C1 | DRD3 | G protein activation, antagonist, BRET | – | IC50 | 14.3 µM |
| O=C(NCc1cn(-c2ccccc2)nn1)c1ccc(=O)oc1 | CA12 | enzyme activity, inhibitor, stopped-flow | – | Ki | 62 µM |
| NCC(=O)O | Glutamate NMDA receptor; GRIN1/GRIN2B (GRIN1/GRIN2B, Homo sapiens, UniProt Q05586+Q13224) | ion current, agonist, two-electrode voltage clamp | oocytes | EC50 | 0.32 µM |
| Cc1[nH]c(C)c(S(=O)(=O)Nc2ccc(C(F)(F)F)c(Cl)c2)c1C(=O)N1CC[C@@H](F)C1 | DRD3 | β-arrestin recruitment, antagonist | – | IC50 | 5.1 µM |
| O=C(OCc1cn(-c2ccc([N+](=O)[O-])cc2)nn1)c1ccc(=O)oc1 | CA12 | enzyme activity, inhibitor, stopped-flow | – | Ki | 62.8 µM |
